# In PubChem BioAssay AID463191 (Sanford-Burnham Center for Chemical Genomics, 2010):
# The source made the active and inactive calls.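 How the source made its calls: active means compounds whose mean IC50 across repeat dose response tests falls below a set limit; inactive means the rest.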
# Test system: AML12 mouse hepatocytes, BODIPY lipid droplet imaging
# Assay: potency against lipid droplet buildup in liver cells – imaging, AML12 mouse hepatocytes, high-content, dose response (AID 463191)
# Settings: cells loaded with 100 µM oleic acid
# Outline: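 test system = mouse AML12 hepatocytes | also added = oleic acid, 100 µM | doses = Seven-point series from 32 to 0.5 µM, 0.32% DMSO | schedule = cells grown about 20 h at 37 °C, then overnight compound exposure | measure = IC50 from per-cell lipid droplet intensity | benchmarks = 5 µM Triacsin-C | replication = duplicate points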
row,SMILES,IC50
1,Cc1ccc(-n2nc3c(=O)n(CC(=O)NC(C)CCc4ccccc4)nc(C)c3c2C)cc1 (centres undefined),581 nM
2,O=C(Cc1coc2ccc3ccccc3c12)NC1CCCc2ccccc21 (centres undefined),4390 nM
3,CCOc1ccc(C(C)NC(=O)Cc2ccccc2F)cc1OCC (centres undefined),6250 nM (inactive)
4,COc1cccc(NC(=O)CCC(=O)Nc2cc(OC)c(NC(=O)c3cccs3)cc2OC)c1,754 nM
5,COc1ccc(C(=O)CCC(=O)NCCc2c[nH]c3ccccc23)cc1OC,2120 nM
6,COc1ccc(CCNC(=O)CCOc2cc(C)ccc2C)cc1OC,4550 nM
7,COc1ccc(C)cc1NC(=O)C/C(C)=N/NC(=O)Cc1cccc2ccccc12,13800 nM (inactive)
8,Cc1ccc(-n2nc3c(=O)n(C(C)C(=O)NCCC4=CCCCC4)nc(C)c3c2C)cc1 (centres undefined),3870 nM
9,CCCN1C(=O)/C(=C\C=C2\N(CC)c3ccccc3C2(C)C)SC1=S,< 500 nM
10,CCOc1ccc(CCNC(=O)c2cc(-c3ccccc3)c(N3CCOCC3)s2)cc1OCC,< 500 nM
11,CCN(CC)c1ccc(NC(=O)CCc2nnc3ccc(N4CCCC4)nn23)c(C)c1,2350 nM
12,Cc1ccc(-c2c(C)nn3c(N4CCOCC4)cc(C)nc23)cc1,633 nM
13,CCOc1ccc(CCNC(=O)CCc2nc(-c3ccc(OC)cc3)no2)cc1OCC,782 nM
14,COc1ncccc1C(=O)NC1CCCc2c1cnn2-c1ccc(C)c(C)c1 (centres undefined),3440 nM
15,CCNC(=S)N1CCc2cc(OC)c(OC)cc2C1COc1ccccc1OC (centres undefined),3770 nM
16,CCOc1ccc(CCNC(=O)C2CC(=O)N(Cc3ccc(OC)cc3)C2)cc1OCC (centres undefined),3810 nM
17,Cc1cc(C)cc(NC(=O)CSc2nc3ccccc3nc2N2CCCC2)c1,2110 nM
18,CCOc1ccc(CCNC(=O)CCS(=O)(=O)c2ccc(C)cc2)cc1OCC,1850 nM
19,CCc1ccc(NC(=O)CSc2nc3ccccc3nc2N2CCCC2)cc1,1940 nM
20,COc1ccc(CNC(=O)CN2C(=O)NC(C)(c3cccc4ccccc34)C2=O)cc1OC (centres undefined),2320 nM
21,CCOc1ccc(CCNC(=O)CSc2cc(=O)n(CC)c3ccccc23)cc1OCC,1100 nM
22,CCOc1ccc(CN(C)C(=O)CNC(=O)c2ccc(Br)o2)cc1OC,3880 nM
23,CCCCCn1c(N)c(-c2nc3ccccc3s2)c2c([N+](=O)[O-])nn(CC)c(=O)c21,7460 nM (inactive)
24,CCOc1ccc(CCNC(=O)CCS(=O)(=O)c2ccc(OC)cc2)cc1OCC,2720 nM
25,COc1ccc(C(C(=O)NC(C)(C)C)N(Cc2ccco2)C(=O)CCC(=O)Nc2cc(C)on2)cc1 (centres undefined),4840 nM

row,SMILES,IC50
1,CC(C)Oc1ccc(C(=O)OC(C)C(=O)Nc2nc(-c3cccc([N+](=O)[O-])c3)cs2)cc1 (centres undefined),866 nM
2,COc1ccc(C(=O)OC(C)C(=O)Nc2cc(C(F)(F)F)ccc2Cl)c(OC)c1OC (centres undefined),850 nM
3,COc1ccc(CCNC(=O)[C@H](C)N2C(=O)N3CCc4c([nH]c5ccccc45)[C@@]3(C)C2=O)cc1OC,1780 nM
4,CCOc1ccc(CCNC(=O)CSc2cc(=O)n(C)c3ccccc23)cc1OCC,823 nM
5,CCOc1ccc2nc(NC(=O)CSc3nc4ccccc4c(=O)n3Cc3ccco3)sc2c1,620 nM
6,Nc1nc(-c2ccccc2)c(N=Nc2cccc3ccccc23)s1,525 nM
7,CCc1nn2c(N3CCOCC3)cc(C)nc2c1-c1ccc(F)cc1,< 500 nM
8,COc1ccc(NC(=O)CSc2nc3ccccc3nc2N2CCCC2)cc1Cl,2850 nM
9,CCOc1ccc(CCNC(=O)c2cccs2)cc1OCC,2350 nM
10,CCCOc1ccc(C(=O)OCC(=O)NCCc2ccc(OCC)c(OCC)c2)cc1OC,593 nM
11,CCOc1ccc(CCNC(=O)CN2CCN(Cc3ccccc3C)C2=O)cc1OCC,924 nM
12,COc1cc(NC(=O)c2cccs2)c(OC)cc1NC(=O)CCC(=O)Nc1ccc2ncccc2c1,2230 nM
13,CCOc1ccc2nc(-c3ccccc3)nc(SCC(=O)Nc3ncc(C)s3)c2c1,< 500 nM
14,COc1cccc(NC(=O)CSc2nc3ccccc3nc2N2CCCC2)c1,5260 nM (inactive)
15,CC(=O)Nc1ccc(-c2csc(NC(=O)Cc3ccccc3F)n2)cc1,5100 nM (inactive)
16,O=C(NCc1ccc2c(c1)OCO2)c1cc(-c2ccccc2)c(N2CCOCC2)s1,715 nM
17,Cc1cccc(C(C(=O)NC2CCCC2)N(C(=O)c2csnn2)C2CCCC2)c1 (centres undefined),23900 nM (inactive)
18,CCc1c(C#N)c(SCCC(=O)Nc2ccc(OC)cc2)nc2c1C(=O)CC(C)(C)C2,5310 nM (inactive)
19,CCCCN(C(=O)CCC(=O)Nc1cc(C)on1)C(C(=O)NC1CCCC1)c1ccc(OCC)cc1 (centres undefined),4070 nM
20,COc1ccccc1CNS(=O)(=O)c1ccc2c(c1)CC(C)N2C(=O)C1CCC1 (centres undefined),680 nM
21,CCOc1ccc(CCNC(=O)CN2C(=O)c3cccnc3Oc3ccc(C)cc32)cc1OCC,< 500 nM
22,C/C(=N\Nc1ccc(S(=O)(=O)Nc2ccccc2)cc1[N+](=O)[O-])c1ccc(N2CCOCC2)cc1,1280 nM
23,Cc1cc(C(=O)OC(C)C(=O)Nc2nc(-c3ccccc3)cs2)c(C)o1 (centres undefined),758 nM
24,CC1CCN(C2=C(NS(=O)(=O)c3ccc(Br)cc3)C(=O)c3ccccc3C2=O)CC1,703 nM
25,CCOc1ccc(CCNC(=O)C2CC=CCC2C(=O)OC(C)C)cc1OCC (centres undefined),746 nM

row,SMILES,IC50
1,COc1ccc(CCNC(=O)Cc2cccc(C(F)(F)F)c2)cc1OC,9060 nM (inactive)
2,CCOc1ccc(CCNC(=O)Cn2nc(C)c3c(C)n(-c4ccccc4)nc3c2=O)cc1OCC,< 500 nM
3,COc1ccc(CC(=O)Nc2oc(-c3ccccc3)c(-c3ccccc3)c2C#N)cc1OC,1260 nM
4,CCOc1ccc(CCNC(=O)CCC(=O)N2CCSc3ccccc32)cc1OCC,< 500 nM
5,CCOc1ccc(CCNC(=O)CCNC(=O)c2ccccc2Cl)cc1OCC,5880 nM (inactive)
6,CCn1cc(CCCC(=O)NCc2cccc(OC)c2)c2ccccc21,6430 nM (inactive)
7,COc1ccc(CCNC(=O)c2cc(-c3ccccc3)c(N3CCOCC3)s2)c(OC)c1OC,< 500 nM
8,CCOc1ccc(CCNC(=O)CCOc2cc(C)ccc2C)cc1OCC,< 500 nM
9,CCOc1ccc(CCNC(=O)CCS(=O)(=O)c2ccc(Br)cc2)cc1OCC,3270 nM
10,CCOc1ccc(CCNC(=O)COc2cc(=O)n(C)c3ccccc23)cc1OCC,3950 nM
11,CCOC(=O)c1ccc(S(=O)(=O)NCC(c2ccc(N(C)C)cc2)c2c[nH]c3ccccc23)cc1 (centres undefined),927 nM
12,CCCc1ccc(-c2csc(NC(=O)Cc3cccs3)n2)cc1,1480 nM
13,CCOc1ccc(CCNC(=O)CSc2cc(=O)n(C)c3cc(Cl)ccc23)cc1OCC,708 nM
14,CCOc1ccc(CCNC(=O)CN2CCN(Cc3ccc(F)cc3)C2=O)cc1OCC,1830 nM
15,CCOc1ccc(CCNC(=O)CN2C(=O)NC3(CCCC3)C2=O)cc1OCC,1070 nM
16,CCCOc1ccc(/C=N/Nc2ccccc2[N+](=O)[O-])c(OCCC)c1,< 500 nM
17,COc1ccc(C(C(=O)NC(C)(C)C)N(Cc2cccs2)C(=O)CCC(=O)Nc2cc(C)on2)cc1 (centres undefined),4160 nM
18,Cc1ccc(NC(=O)CSc2nc3ccccc3nc2N2CCCC2)cc1,2110 nM
19,CCOc1ccc(CCNC(=O)COC(=O)c2cc(OC)cc(OC)c2)cc1OCC,6120 nM (inactive)
20,CCOc1ccc(CCNC(=O)COC(=O)c2cc([N+](=O)[O-])ccc2N2CCOCC2)cc1OCC,3000 nM
21,CCOc1ccc(CCNC(=O)COC(=O)c2cccnc2OCC)cc1OCC,2290 nM
22,COc1ccc(-c2csc(NC(=O)c3ccc(OCC(=O)N4CCOCC4)c(OC)c3)n2)cc1,782 nM
23,CCOc1ccc(CCNC(=O)c2nnc(Cc3ccc(F)cc3)o2)cc1OCC,1570 nM
24,CCOc1ccc(NC(=O)CSc2nc3ccccc3nc2N2CCCC2)cc1,1770 nM
